Data on one compound can be found in ChEMBL document CHEMBL4316597, “Design, Synthesis, and Biological Evaluation of Itaconic Acid Derivatives as Potential Anti-Influenza Agents” (J Med Chem, 2019).

Data set [1] has as its system Influenza A virus. The experiment in a line: Inhibition of viral protein synthesis in Influenza A virus (A/WSN/33) infected in MDCK cells assessed as effect on NP protein level at 10 uM measured up to 9 hrs post infection by Western blot analysis. It is filed as functional, organism-based. As to conditions: A/WSN/1933(H1N1). The procedure, abridged: (§1)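 MDCK cells (5 × 10^5/well) infected with A/WSN/33 at MOI 0.1, washed twice, then held in E0 with or without 10 μM compound. Lysed in Triton X-100/deoxycholate buffer, equal protein separated by SDS-PAGE, and immunoblotted for viral proteins with GAPDH as loading control. Time-course harvests up to 9 h pi.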
For orientation: Immunoblotting shows a protein as a band on a membrane.

The test system of the next data set is Enterovirus. The experiment in a line: Antiviral activity against Rhinovirus 71803 infected in human RD cells after 72 hrs by crystal violet-staining based assay. The class given is functional, organism-based. The following applies: Enterovirus, 71803, RD. In a few lines: (§2)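 Cells seeded at 2 × 10^4/well in E10 (DMEM, 10% FBS), 16–24 h at 37 °C/5% CO2, washed with DPBS, then infected at nine-fold TCID50 with or without serial compound concentrations. Influenza is run in MDCK and enterovirus/rhinovirus in RD. Incubated 72 h, fixed in 4% paraformaldehyde, stained with 0.1% crystal violet, and read for cell density. EC50 = 50% CPE inhibition by Reed–Muench; mean ± S.D. of at least three runs.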

Data set [2] deals with Influenza A virus. The experiment in a line: Antiviral activity against pandemic Influenza A virus A/TW/2235/09 (H1N1) SO4 infected in MDCK cells after 72 hrs by crystal violet-staining based assay. It is filed as functional, organism-based. As to conditions: A/TW/2235/09 (H1N1) SO4, MDCK. In a few lines:
as §2

Data set [3] can be described thus: Selectivity ratio of CC50 for MDCK cells to EC50 for Influenza A virus A/TW/00642/14. The class given is toxicity. The following applies: dog, read-out: Ratio CC50/EC50. The procedure, abridged: (§3)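 MDCK cells (2 × 10^4/well, E10, 16–24 h) infected at nine-fold TCID50 with compound for 72 h, 37 °C, 5% CO2. Cells were fixed in 4% paraformaldehyde and stained with crystal violet; EC50 is from Reed–Muench. For CC50, cells had compound alone for 72 h, then MTT 3 h, DMSO, A570, Reed–Muench. SI = CC50/EC50; three independent experiments.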

Data set [4] relates to Influenza A virus. The experiment in a line: Inhibition of viral protein sub-cellular distribution in Influenza A virus (A/WSN/33) infected in MDCK cells assessed as reduction in PA protein distribution to cytoplasm at 10 uM measured after 9 hrs post infection by IF-staining based microscopy. The class given is functional, organism-based. As to conditions: A/WSN/1933(H1N1). In a few lines: (§4)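 MDCK cells grown on coverslips (2 × 10^5/well, 16 h), infected at MOI 0.1 for 1 h, washed, then kept in E0 with test compound (1 or 10 μM) or LMB 10 nM; DMSO 0.05% as mock. Fixed at 9 h pi in 4% paraformaldehyde and immunostained for M1, NP, NS2 or PA (1:50), with Hoechst nuclear stain. Viewed by confocal microscopy at 63×. NP nuclear/cytoplasmic intensity ratio quantified; three independent experiments.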

Data set [5] has as its target Hemagglutinin (Influenza A virus) (UniProt B4URE7). Description: Inhibition Influenza A virus (A/WSN/33) HA infected in guinea pig RBC assessed as reduction in hemagglutination at serial dilution from 50 uM after 1 hr by HAI assay. The following applies: Influenza A virus (A/WSN/1933(H1N1)). The procedure, abridged: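 Virus titrated on 0.5% guinea pig RBCs to define 1 HA unit; 4 HA units used. Compound two-fold serially diluted from 50 µM and mixed with virus for 30 min at room temperature, or tested without virus for direct agglutination. 0.5% RBCs then added and agglutination scored after 1 h. DMSO/RBC-only and virus-only controls included.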

Data set [6] deals with Influenza A virus. Description: Inhibition of viral protein synthesis in Influenza A virus (A/WSN/33) infected in MDCK cells assessed as effect on M1 protein level at 10 uM measured up to 9 hrs post infection by Western blot analysis. As to conditions: A/WSN/1933(H1N1). It is filed as functional, organism-based. The procedure, abridged: as §1
Data set [7] deals with Influenza A virus. Description: Inhibition of viral protein sub-cellular distribution in Influenza A virus (A/WSN/33) infected in MDCK cells assessed as reduction in M1 protein distribution to cytoplasm at 10 uM measured after 9 hrs post infection by IF-staining based microscopy. As to conditions: A/WSN/1933(H1N1). It is filed as functional, organism-based. The procedure, abridged: as §4

The subject of the next data set is Enterovirus A71. Description: Antiviral activity against Enterovirus A71 TW/2231/1998 infected in human RD cells after 72 hrs by crystal violet-staining based assay. The following applies: Enterovirus A, TW/2231/1998, RD. The class given is functional, organism-based. In a few lines: as §2
Data set [8] concerns Influenza A virus. The experiment in a line: Inhibition of viral protein synthesis in Influenza A virus (A/WSN/33) infected in MDCK cells assessed as effect on PA protein level at 10 uM measured up to 9 hrs post infection by Western blot analysis. It is filed as functional, organism-based. As to conditions: A/WSN/1933(H1N1). In a few lines: as §1
Data set [9] has as its system Influenza A virus. The experiment in a line: Inhibition of viral protein synthesis in Influenza A virus (A/WSN/33) infected in MDCK cells assessed as effect on NS1 protein level at 10 uM measured up to 9 hrs post infection by Western blot analysis. It is filed as functional, organism-based. As to conditions: A/WSN/1933(H1N1). In a few lines: as §1
For data set [10], the system named is Influenza A virus. Description: Antiviral activity against Influenza A virus (A/WSN/33) infected in MDCK cells at 10 uM added at -1 hrs to 9 hrs post infection and measured after 9 hrs by plaque assay. It is filed as functional, organism-based. As to conditions: A/WSN/1933(H1N1). The procedure, abridged:
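MDCK monolayers exposed to compound (1 or 10 μM) over windows of −3, −1, 0, 3 or 6 to 9 h pi. A/WSN/33 adsorbed at MOI 0.1 from −1 to 0 h, then removed with a PBS wash. Supernatant taken at 9 h pi and titred by plaque assay, normalised to virus-only (100%). Average of three independent experiments.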

Data set [11] can be described thus: Selectivity ratio of CC50 for MDCK cells to EC50 for Influenza A virus (A/WSN/33). The class given is toxicity. As to conditions: dog, read-out: Ratio CC50/EC50. The procedure, abridged: (§5)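 SI is calculated as CC50 (MDCK, 72 h MTT) divided by EC50 (72 h crystal-violet CPE assay in MDCK).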
Data set [12] deals with Influenza A virus. The experiment in a line: Inhibition of viral RNA synthesis in Influenza A virus (A/WSN/33) infected in MDCK cells assessed as effect on matrix protein 1 RNA level at 10 uM measured up to 9 hrs post infection by RT-qPCR analysis. The class given is functional, organism-based. The following applies: A/WSN/1933(H1N1). In a few lines: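 MDCK monolayers (5 × 10^5/well) infected with A/WSN/33, then given 10 μM compound during or after infection. Total RNA extracted with TRIzol at 0, 3, 6 and 9 h pi. Viral RNA quantified by RT-qPCR with M1-specific primers, GAPDH used for quantitative standards. Representative of three independent experiments.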

Data set [13] in a line: Selectivity ratio of CC50 for MDCK cells to EC50 for Influenza A virus A/TW/00482/13. It is filed as toxicity. As to conditions: dog, read-out: Ratio CC50/EC50. The procedure, abridged: as §5
Data set [14] concerns Influenza A virus. The experiment in a line: Antiviral activity against pandemic Influenza A virus A/TW/90206/09 (H1N1) SO4 infected in MDCK cells after 72 hrs by crystal violet-staining based assay. As to conditions: A/TW/90206/09 (H1N1) SO4, MDCK. It is filed as functional, organism-based. In a few lines:
as §2

The nature of data set [15]: Cytotoxicity against MDCK cells assessed as cell death after 72 hrs by MTT assay. It is filed as cell-based, Canis lupus familiaris. As to conditions: dog. In a few lines: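 MDCK or RD cells at 2 × 10^4/well in E10, overnight at 37 °C/5% CO2, DPBS wash, then exposed to graded compound concentrations for 72 h. MTT added for 3 h, formazan dissolved in DMSO, absorbance read at 570 nm. CC50 (50% cell death) by Reed–Muench.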

Data set [16] is described as follows: Selectivity ratio of CC50 for MDCK cells to EC50 for pandemic Influenza A virus A/TW/90206/09 (H1N1) SO4. As to conditions: dog, read-out: Ratio CC50/EC50. It is filed as toxicity. In a few lines: as §3

Calls of active or inactive are those of the source. The rule behind the calls is not given here.

Sequence of Hemagglutinin (Influenza A virus) (B4URE7 as listed by the source): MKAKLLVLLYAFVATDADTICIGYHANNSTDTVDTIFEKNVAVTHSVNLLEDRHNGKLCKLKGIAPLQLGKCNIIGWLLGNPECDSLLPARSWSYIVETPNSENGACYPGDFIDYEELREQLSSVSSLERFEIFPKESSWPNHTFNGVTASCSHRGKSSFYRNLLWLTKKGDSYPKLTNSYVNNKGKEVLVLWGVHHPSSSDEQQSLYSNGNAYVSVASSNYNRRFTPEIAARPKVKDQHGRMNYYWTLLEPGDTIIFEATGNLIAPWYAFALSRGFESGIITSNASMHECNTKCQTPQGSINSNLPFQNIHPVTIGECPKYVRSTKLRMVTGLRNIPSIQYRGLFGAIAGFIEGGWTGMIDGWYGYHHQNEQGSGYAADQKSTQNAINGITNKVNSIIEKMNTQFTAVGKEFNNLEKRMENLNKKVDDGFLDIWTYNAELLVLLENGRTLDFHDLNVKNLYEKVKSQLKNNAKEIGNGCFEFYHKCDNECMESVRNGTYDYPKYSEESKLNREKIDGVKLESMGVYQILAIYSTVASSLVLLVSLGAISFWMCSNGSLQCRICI

As a reminder, the EC50 is the concentration needed to bring the measured effect to its halfway point. As usually defined, the CC50 is the concentration that lowers cell viability or growth by half. In the case of `C=C(CC(=O)Nc1ccc(F)cc1F)C(=O)Nc1ccc(F)cc1F`, the inhibition entry (in the data set on Influenza A virus [1]; with Influenza A virus [4]; in data set [5]; in the data set on Influenza A virus [6]; in the data set with Influenza A virus [7]; in the data set on Influenza A virus [8]) was “inactive” throughout. For the same compound, the inhibition entry in the data set with Influenza A virus [9] and with Influenza A virus [12] was “inactive” each time. For the same compound, the EC50 in the data set with Enterovirus was greater than 50 µM; in the data set on Influenza A virus [2], 2.36 µM; in the data set with Enterovirus A71 it was 4.5 µM; in the data set with Influenza A virus [14] it was 2.98 µM. Further, the selectivity ratio stood at 25 in [3], 29.8 in data set [11], 22 in [13] and 28 in data set [16]. In addition, in the data set with Influenza A virus [10], the result was Active. The CC50 at 72 h in data set [15] is 84.7 µM.
